From ChEMBL document CHEMBL1132577, “Conformational preferences in a benzodiazepine series of potent nonpeptide fibrinogen receptor antagonists” (J Med Chem, 1999)

Legend:
[1] = target: Integrin alpha-IIb/beta-3 (Homo sapiens, UniProt P05106+P08514); assay: Fibrinogen receptor binding affinity was determined by assaying for inhibition of [3H]1 binding to purified Fibrinogen Receptor isolated from human platelets and reconstituted in liposomes
How it was run: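 Competition binding of the tritiated ligand [³H]-1 to the fibrinogen receptor glycoprotein complex GPIIb/IIIa, purified from human platelets and reconstituted into liposomes. The read-out is inhibition of radioligand binding.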

Homo sapiens = organism: Homo sapiens; assay: Inhibition of ADP-induced platelet aggregation in human platelet-rich plasma.; assay type: functional, organism-based

Integrin alpha-IIb/beta-3, sequence (P05106 27-788 limits assumed): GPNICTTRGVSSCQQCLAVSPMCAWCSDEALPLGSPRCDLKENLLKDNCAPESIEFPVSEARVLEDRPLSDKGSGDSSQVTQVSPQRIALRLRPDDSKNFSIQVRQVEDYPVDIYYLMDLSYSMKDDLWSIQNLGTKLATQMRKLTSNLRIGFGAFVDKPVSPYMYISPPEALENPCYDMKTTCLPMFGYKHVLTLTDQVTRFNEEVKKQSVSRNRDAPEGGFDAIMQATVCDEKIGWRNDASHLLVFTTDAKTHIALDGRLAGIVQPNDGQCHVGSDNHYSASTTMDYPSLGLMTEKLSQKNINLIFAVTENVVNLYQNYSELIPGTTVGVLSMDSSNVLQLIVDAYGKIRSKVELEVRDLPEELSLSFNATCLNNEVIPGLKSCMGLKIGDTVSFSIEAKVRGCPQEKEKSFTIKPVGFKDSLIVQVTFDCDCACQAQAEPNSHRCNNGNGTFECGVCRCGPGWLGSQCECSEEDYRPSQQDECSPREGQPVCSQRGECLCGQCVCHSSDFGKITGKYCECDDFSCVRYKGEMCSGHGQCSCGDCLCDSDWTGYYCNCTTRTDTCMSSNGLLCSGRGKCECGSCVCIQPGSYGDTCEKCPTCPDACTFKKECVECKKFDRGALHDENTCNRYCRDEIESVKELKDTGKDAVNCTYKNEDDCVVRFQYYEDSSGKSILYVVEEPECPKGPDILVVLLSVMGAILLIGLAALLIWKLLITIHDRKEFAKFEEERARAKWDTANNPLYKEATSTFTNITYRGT
Integrin alpha-IIb/beta-3, sequence (P08514 32-887 limits assumed): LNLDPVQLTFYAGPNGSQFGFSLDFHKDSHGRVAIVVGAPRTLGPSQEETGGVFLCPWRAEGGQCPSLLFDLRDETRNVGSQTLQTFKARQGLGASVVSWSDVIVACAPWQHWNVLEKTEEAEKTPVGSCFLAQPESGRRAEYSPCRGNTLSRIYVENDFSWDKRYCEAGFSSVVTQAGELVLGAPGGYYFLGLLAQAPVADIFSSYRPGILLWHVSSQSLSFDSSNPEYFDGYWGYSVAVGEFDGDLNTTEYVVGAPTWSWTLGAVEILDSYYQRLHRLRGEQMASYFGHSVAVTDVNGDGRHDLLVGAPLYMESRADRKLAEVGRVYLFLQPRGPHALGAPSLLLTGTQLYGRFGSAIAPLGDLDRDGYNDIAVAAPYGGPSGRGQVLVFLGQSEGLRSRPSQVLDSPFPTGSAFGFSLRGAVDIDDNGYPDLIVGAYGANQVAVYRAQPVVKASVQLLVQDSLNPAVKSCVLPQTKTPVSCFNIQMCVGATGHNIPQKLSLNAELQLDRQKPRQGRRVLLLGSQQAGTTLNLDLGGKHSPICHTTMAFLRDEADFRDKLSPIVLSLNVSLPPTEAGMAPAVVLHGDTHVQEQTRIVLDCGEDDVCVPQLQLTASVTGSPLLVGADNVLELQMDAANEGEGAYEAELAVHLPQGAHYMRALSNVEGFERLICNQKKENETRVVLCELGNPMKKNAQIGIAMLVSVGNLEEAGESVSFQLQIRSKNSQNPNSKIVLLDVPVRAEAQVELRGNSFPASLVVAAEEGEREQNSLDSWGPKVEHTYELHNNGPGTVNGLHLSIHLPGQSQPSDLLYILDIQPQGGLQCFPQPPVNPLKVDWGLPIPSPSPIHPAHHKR
Integrin alpha-IIb/beta-3, sequence (P08514 891-1039 limits assumed): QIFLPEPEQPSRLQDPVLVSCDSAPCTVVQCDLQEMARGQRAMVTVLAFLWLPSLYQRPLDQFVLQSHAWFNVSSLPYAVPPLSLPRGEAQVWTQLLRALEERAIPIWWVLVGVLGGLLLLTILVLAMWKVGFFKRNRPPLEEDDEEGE

SMILES: O=C(O)CC1Nc2cc(C(=O)NCCC3CCNCC3)ccc2CN(CCc2ccccc2)C1=O (configuration not stated)
- Ki [1]: 4.7 nM
- IC50 (Homo sapiens): 510 nM

SMILES: O=C(O)CC1Nc2cc(/C=C\CCC3CCNCC3)ccc2CN(CCc2ccccc2)C1=O (configuration not stated)
- Ki [1]: 750 nM
- IC50 (Homo sapiens): 7400 nM

SMILES: N=C(N)c1ccc(NC(=O)c2ccc3c(c2)N[C@@H](CC(=O)O)C(=O)N(CCc2ccccc2)C3)cc1
- Ki [1]: 2 nM
- IC50 (Homo sapiens): 34 nM

SMILES: N=C(N)c1ccc(C(=O)Nc2ccc3c(c2)NC(CC(=O)O)CN(CCc2ccccc2)C3=O)cc1 (configuration not stated)
- IC50 (Homo sapiens): > 200000 nM

SMILES: CN(C(=O)c1ccc2c(c1)CN(CCC(=O)O)C(=O)CC2)c1ccc(C(=N)N)cc1
- Ki [1]: 22500 nM
- IC50 (Homo sapiens): > 200000 nM

SMILES: N=C(N)c1ccc(NC(=O)c2ccc3c(c2)NC(CC(=O)O)CN(CCc2ccccc2)C3)cc1 (configuration not stated)
- Ki [1]: 540 nM
- IC50 (Homo sapiens): 3000 nM

SMILES: N=C(N)c1ccc(C(=O)Nc2ccc3c(c2)CN(CC(=O)O)C(=O)NC3)cc1
- IC50 (Homo sapiens): 23000 nM

SMILES: N=C(N)c1ccc(NC(=O)c2ccc3c(c2)N[C@H](CC(=O)O)C(=O)N(CCc2ccccc2)C3)cc1
- Ki [1]: 500 nM
- IC50 (Homo sapiens): 2200 nM

SMILES: N=C(N)c1ccc(C(=O)Nc2ccc3c(c2)NC(CC(=O)O)C(=O)N(CCc2ccccc2)C3)cc1 (configuration not stated)
- Ki [1]: 2 nM
- IC50 (Homo sapiens): 130 nM

SMILES: N=C(N)c1ccc(NC(=O)c2cccc(NC(CC(=O)O)C(=O)O)c2)cc1 (configuration not stated)
- IC50 (Homo sapiens): 4700 nM

SMILES: O=C(O)CC1Nc2cc(/C=C/CCC3CCNCC3)ccc2CN(CCc2ccccc2)C1=O (configuration not stated)
- Ki [1]: 19 nM
- IC50 (Homo sapiens): 175 nM

SMILES: N=C(N)c1ccc(C(=O)Nc2ccc3c(c2)CN(CC(=O)O)C(=O)CN3)cc1
- Ki [1]: 1200 nM
- IC50 (Homo sapiens): 3100 nM

SMILES: O=C(O)CC1Nc2cc(CCCCC3CCNCC3)ccc2CN(CCc2ccccc2)C1=O (configuration not stated)
- Ki [1]: 80 nM
- IC50 (Homo sapiens): 930 nM

SMILES: CN(CCC1CCNCC1)C(=O)c1ccc2c(c1)NC(CC(=O)O)C(=O)N(CCc1ccccc1)C2 (configuration not stated)
- Ki [1]: 1.9 nM
- IC50 (Homo sapiens): 15 nM

SMILES: N=C(N)c1ccc(C(=O)Nc2ccc3c(c2)CN(CCC(=O)O)C(=O)CN3)cc1
- Ki [1]: 290 nM
- IC50 (Homo sapiens): 2100 nM

SMILES: N=C(N)c1ccc(NC(=O)c2ccc3c(c2)NC(CC(=O)O)CCC3)cc1 (configuration not stated)
- IC50 (Homo sapiens): 3900 nM

SMILES: CN(C(=O)c1ccc2c(c1)CN(CC(=O)O)C(=O)CC2)c1ccc(C(=N)N)cc1
- Ki [1]: > 50000 nM
- IC50 (Homo sapiens): > 200000 nM

SMILES: N=C(N)c1ccc(NC(=O)c2ccc3c(c2)NC(CC(=O)O)CN(CCc2ccccc2)C3=O)cc1 (configuration not stated)
- Ki [1]: 800 nM
- IC50 (Homo sapiens): 8300 nM
